# Laboratory results taken from ChEMBL document CHEMBL1124297, “7-Aminoquinolines. A novel class of agents active against herpesviruses” (J Med Chem, 1988).
# System: Human alphaherpesvirus 1
# Test: Inhibitory activity against herpes simplex virus type-1 (HSV-1) replication in KB cells
# Type: functional, organism-based
# Settings: Human alphaherpesvirus 1, KB
# Procedure, shortened: (§1)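 HSV-1 (HF strain)-infected KB cells were treated in duplicate for 20 h with five or six half-log dilutions of compound. The disrupted cultures were serially diluted onto BHK 21/4 cells, and titers were determined by counting macroscopic plaques. I50 came from linear regression of log concentration versus % inhibition of viral replication. Each assay included 10 µg/mL ara-A as positive control, and a set was rejected if ara-A deviated by more than 1.5 SD.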
row,IC50,SMILES
1,7 µg/mL,Cc1cc(Cl)c2ccc(N(C)C)cc2n1
2,6 µg/mL,CN(C)c1ccc2ccc(N(C)C)nc2c1
3,11 µg/mL,CNc1ccc2ccc(N(C)C)cc2n1
4,4.5 µg/mL,Cc1ccc2ccc(N(C)C)cc2n1
5,13 µg/mL,Cc1c(Cl)nc2cc(N(C)C)ccc2c1Cl
6,7.6 µg/mL,Cc1cnc2cc(N(C)C)ccc2c1
7,2 µg/mL,CN(C)c1ccc2ccc(N)nc2c1
8,9 µg/mL,Cc1cc(N(C)C)c2ccc(N(C)C)cc2n1
9,30 µg/mL,CN(C)c1ccc2ccc(O)nc2c1
10,23 µg/mL,Cc1cc(O)c2ccc(N(C)C)cc2n1
11,6 µg/mL,CNc1cc(C)nc2cc(N(C)C)ccc12

# Further lines, the compound ahead of its results:
row,SMILES,IC50
1,Cc1ccnc2cc(N)ccc12,40 µg/mL
2,Nc1nc2c(ncn2COCCO)c(=O)[nH]1 [ACYCLOVIR],2.6 µg/mL
3,Nc1ccc2ccc(N)nc2c1,10 µg/mL
4,Nc1ncnc2c1ncn2[C@@H]1O[C@H](CO)[C@@H](O)[C@@H]1O [VIDARABINE],5.6 µg/mL
5,CC(=O)Nc1ccc2c(C)cc(N)nc2c1,10 µg/mL
6,CC(=O)Nc1ccc2c(C)ccnc2c1,31 µg/mL
7,CN(C)c1ccc2ccc(N)cc2n1,51 µg/mL
8,O=C(O)P(=O)(O)O [FOSCARNET],189 µg/mL
9,Cc1cn([C@@H]2O[C@H](CO)[C@@H](O)[C@@H]2O)c(=O)[nH]c1=O,0.6 µg/mL
10,Cc1cc(N)nc2cc(N)ccc12,4 µg/mL
11,Cc1c(N(C)C)nc2cc(N(C)C)ccc2c1Cl,49 µg/mL
12,CN(C)c1ccc2c(N(C)C)cc(N(C)C)nc2c1,5 µg/mL
13,Cc1cc(N(C)C)nc2cc(N)ccc12,6 µg/mL
14,CCC(=O)C(CCCCCCOc1ccc(OC)cc1Cl)C(=O)CC [ARILDONE],11 µg/mL
15,CC(=O)Nc1ccc2c(C)cc(Cl)nc2c1,21 µg/mL
16,Cc1cc(Cl)nc2cc(N)ccc12,53 µg/mL
17,CC(=O)Nc1ccc2c(C)cc(N(C)C)nc2c1,18 µg/mL
18,CCN(CC)CCCC(C)Nc1ccnc2cc(Cl)ccc12 (stereo not given) [CHLOROQUINE],27 µg/mL

# System: Human alphaherpesvirus 1
# Test: Inhibitory activity against herpes simplex virus type-1 (HSV-1) replication in infected KB cells
# Type: functional, organism-based
# Settings: Human alphaherpesvirus 1, KB
# Procedure, shortened: as §1
row,IC50,SMILES
1,29 µg/mL,Cc1c(O)nc2cc(N(C)C)ccc2c1O

# System: Human alphaherpesvirus 1
# Test: In vitro therapeutic index as ratio of cytotoxicity to inhibition of viral replication
# Type: organism-based
# Settings: human alphaherpesvirus 1, in vitro; read-out: Therapeutic index
# Procedure, shortened: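 Ratio of the cytotoxicity I50 to the HSV-1 replication I50, rounded to the nearest whole number. Cytotoxicity I50 was the mean of four I50 values (Lowry protein, 3H-amino acid uptake, diphenylamine DNA, [3H]thymidine uptake) in uninfected KB cells after 20 h. Replication I50 was from plaque titers of infected KB cultures after 20 h.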
row,SMILES,selectivity ratio
1,Cc1ccnc2cc(N)ccc12,2
2,Nc1nc2c(ncn2COCCO)c(=O)[nH]1 [ACYCLOVIR],> 38
3,Cc1cc(Cl)c2ccc(N(C)C)cc2n1,3
4,CN(C)c1ccc2ccc(N(C)C)nc2c1,3
5,Nc1ncnc2c1ncn2[C@@H]1O[C@H](CO)[C@@H](O)[C@@H]1O [VIDARABINE],7
6,CNc1ccc2ccc(N(C)C)cc2n1,2
7,CC(=O)Nc1ccc2c(C)cc(N)nc2c1,3
8,Cc1ccc2ccc(N(C)C)cc2n1,9
9,Cc1c(Cl)nc2cc(N(C)C)ccc2c1Cl,2
10,CC(=O)Nc1ccc2c(C)ccnc2c1,7
11,CN(C)c1ccc2ccc(N)cc2n1,3
12,O=C(O)P(=O)(O)O [FOSCARNET],8
13,Cc1cn([C@@H]2O[C@H](CO)[C@@H](O)[C@@H]2O)c(=O)[nH]c1=O,833
14,Cc1cnc2cc(N(C)C)ccc2c1,9
15,Cc1cc(N)nc2cc(N)ccc12,7
16,Cc1c(O)nc2cc(N(C)C)ccc2c1O,3
17,CN(C)c1ccc2ccc(N)nc2c1,5
18,CN(C)c1ccc2c(N(C)C)cc(N(C)C)nc2c1,4
19,Cc1cc(N(C)C)nc2cc(N)ccc12,2
20,Cc1cc(N(C)C)c2ccc(N(C)C)cc2n1,2
21,CN(C)c1ccc2ccc(O)nc2c1,5
22,Cc1cc(O)c2ccc(N(C)C)cc2n1,19
23,CCC(=O)C(CCCCCCOc1ccc(OC)cc1Cl)C(=O)CC [ARILDONE],7
24,CC(=O)Nc1ccc2c(C)cc(Cl)nc2c1,4
25,Cc1cc(Cl)nc2cc(N)ccc12,3
26,CC(=O)Nc1ccc2c(C)cc(N(C)C)nc2c1,6
27,CCN(CC)CCCC(C)Nc1ccnc2cc(Cl)ccc12 (stereo not given) [CHLOROQUINE],3
28,CNc1cc(C)nc2cc(N(C)C)ccc12,2

# System: KB (Homo sapiens)
# Test: In vitro cytotoxicity in uninfected KB cells; Low drug solubility
# Settings: not given
row,SMILES,IC50
1,Cc1c(Cl)nc2cc(N(C)C)ccc2c1Cl,> 32 µg/mL
2,Cc1c(N(C)C)nc2cc(N(C)C)ccc2c1Cl,> 32 µg/mL
